# Active and inactive are the calls of the source. No cut-off for these calls is given here.
# How the values were obtained:
# Acinetobacter baumannii [1] = experiment: Bactericidal activity against multidrug-resistant Acinetobacter baumannii ATCC 1794 at 50 uM after 5 mins by time-kill kinetic assay relative to control; assay type: functional
# In short: (§1)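 Overnight culture diluted 1:1000 into LB containing compound at the set concentration or DMSO vehicle alone, then shaken at 250 rpm at 37 °C. At 1, 3, 5 and 10 min, aliquots were serially diluted and plated on LB 1.5% agar and incubated overnight at 37 °C. CFU/mL were taken from plates with 30–300 colonies and compared with vehicle control. Three replicates came from separate colonies.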
# Staphylococcus aureus [2] = experiment: Bactericidal activity against methicillin-resistant Staphylococcus aureus ATCC BAA 1707 assessed as as reduction in bacterial load by measuring reduction in colony forming units at 50 uM preincubated for 3 min followed by subculturing and further incubated for over night by time-kill kinetic assay; assay type: functional; in short: as §1
# Cryptococcus neoformans [3] = experiment: Fungicidal activity against Cryptococcus neoformans ATCC 66031 at 50 uM after 5 to 10 mins by time-kill kinetic assay relative to control; assay type: functional
# In short: (§2)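 C. neoformans ATCC 66031 was streaked on YPD agar for two days at 37 °C, and single colonies were grown overnight in YPD at 37 °C, 250 rpm. Overnight cultures were diluted in fresh YPD with compound in DMSO at 50 μM final, or DMSO alone, and kept at 37 °C, 250 rpm. Aliquots were diluted and plated on YPD agar, and colonies counted after 1–2 days at 37 °C. Triplicate; CFU per mL.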
# [4] = tested on: Staphylococcus epidermidis; experiment: Antibacterial activity against methicillin-resistant Staphylococcus epidermidis ATCC 35984 after 16 to 18 hrs by CLSI protocol based broth microdilution assay; assay type: functional
# Staphylococcus aureus [5] = experiment: Bactericidal activity against methicillin-resistant Staphylococcus aureus ATCC BAA 1707 assessed as as reduction in bacterial load by measuring reduction in colony forming units at 50 uM preincubated for 1 min followed by subculturing and further incubated for over night by time-kill kinetic assay; assay type: functional; in short: as §1
# Staphylococcus aureus [6] = experiment: Bactericidal activity against methicillin-resistant Staphylococcus aureus ATCC BAA 1707 at 50 uM after 5 to 10 mins by time-kill kinetic assay relative to control; assay type: functional; in short: as §1
# Escherichia coli = experiment: Antibacterial activity against Escherichia coli clinical isolate UAEC-1 after 16 to 18 hrs by CLSI protocol based broth microdilution assay; assay type: functional
# Staphylococcus aureus [7] = experiment: Antibacterial activity against methicillin-resistant Staphylococcus aureus ATCC BAA 1707 at 50 uM treated with 111 days old solution of test compound for 10 mins relative to control; assay type: functional
# In short: (§3)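 Compound was prepared at 50 μM in LB and stored on the shelf for 18 days or 111 days. Exponentially growing MRSA 1707 (overnight culture diluted 1:1000 in LB) was exposed to the stored solution for 10 min at 37 °C with 250 rpm shaking. Aliquots were serially diluted, plated on LB agar and incubated overnight at 37 °C. CFU/mL were compared with vehicle control.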
# Klebsiella pneumoniae = experiment: Antibacterial activity against Klebsiella pneumoniae ATCC 13883 after 16 to 18 hrs by CLSI protocol based broth microdilution assay; assay type: functional
# [8] = tested on: Staphylococcus epidermidis; experiment: Bactericidal activity against methicillin-resistant Staphylococcus epidermidis ATCC 35984 at 50 uM after 5 to 10 mins by time-kill kinetic assay relative to control; assay type: functional; in short: as §1
# Staphylococcus aureus [9] = experiment: Antibacterial activity against methicillin-resistant Staphylococcus aureus ATCC BAA 1707 assessed as as reduction in bacterial load by measuring reduction in colony forming units at 50 uM treated with 18 days old solution of test compound for 10 mins followed by subculturing and further incubated for over night by time-kill kinetic assay; assay type: functional; in short: as §3
# Acinetobacter baumannii [10] = experiment: Bactericidal activity against multidrug-resistant Acinetobacter baumannii ATCC 1794 at 50 uM after 10 mins by time-kill kinetic assay relative to control; assay type: functional; in short: as §1
# Staphylococcus aureus [11] = experiment: Antibacterial activity against methicillin-resistant Staphylococcus aureus ATCC BAA 1707 at 50 uM treated with 18 days old solution of test compound for 10 mins relative to control; assay type: functional; in short: as §3
# Staphylococcus aureus [12] = experiment: Bactericidal activity against methicillin-resistant Staphylococcus aureus ATCC BAA 1707 assessed as as reduction in bacterial load by measuring reduction in colony forming units at 5 uM preincubated for 10 min followed by subculturing and further incubated for over night by time-kill kinetic assay; assay type: functional; in short: as §1
# Enterococcus faecium [13] = experiment: Bactericidal activity vancomycin-resistant Enterococcus faecium ATCC 700221 assessed as as reduction in bacterial load by measuring reduction in colony forming units at 50 uM preincubated for 5 to 10 min followed by subculturing and further incubated for over night by time-kill kinetic assay; assay type: functional; in short: as §1
# Staphylococcus aureus [14] = experiment: Bactericidal activity against methicillin-resistant Staphylococcus aureus ATCC BAA 1707 at 50 uM after 1 min by time-kill kinetic assay relative to control; assay type: functional; in short: as §1
# Staphylococcus aureus [15] = experiment: Bactericidal activity against methicillin-resistant Staphylococcus aureus ATCC BAA 1707 at 20 uM after 5 mins by time-kill kinetic assay relative to control; assay type: functional; in short: as §1
# Staphylococcus aureus [16] = experiment: Antibacterial activity against methicillin-resistant Staphylococcus aureus ATCC BAA 1707 after 16 to 18 hrs by CLSI protocol based broth microdilution assay; assay type: functional
# [17] = Cytotoxicity against human HEK293 cells after 48 hrs by MTT assay; assay type: cell-based
# In short: (§4)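 HEK 293 cells, 10^4 per well, in DMEM with 10% FBS and penicillin/streptomycin, were left overnight at 37 °C under 5% CO2. MTT was added for 3 h and dissolved in DMSO, then OD570 was read. Six replicates per treatment; percent kill = (1 – test OD570/untreated OD570) × 100%; CC50 taken as the half-maximal toxic concentration.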
# Acinetobacter baumannii [18] = experiment: Bactericidal activity against multidrug-resistant Acinetobacter baumannii ATCC 1794 assessed as as reduction in bacterial load by measuring reduction in colony forming units at 50 uM preincubated for 10 min followed by subculturing and further incubated for over night by time-kill kinetic assay; assay type: functional; in short: as §1
# HEK293 = experiment: Cytotoxicity against human HEK293 cells assessed as reduction in viability at 25 uM after 48 hrs by MTT assay relative to control; assay type: cell-based; conditions: hek293, 48 h; in short: as §4
# [19] = tested on: Staphylococcus epidermidis; experiment: Bactericidal activity against methicillin-resistant Staphylococcus epidermidis ATCC 35984 assessed as as reduction in bacterial load by measuring reduction in colony forming units at 50 uM preincubated for 5 to 10 min followed by subculturing and further incubated for over night by time-kill kinetic assay; assay type: functional; in short: as §1
# Enterococcus faecium [20] = experiment: Antibacterial activity against vancomycin-resistant Enterococcus faecium ATCC 700221 after 16 to 18 hrs by CLSI protocol based broth microdilution assay; assay type: functional
# Staphylococcus aureus [21] = experiment: Bactericidal activity against methicillin-resistant Staphylococcus aureus ATCC BAA 1707 at 50 uM after 3 mins by time-kill kinetic assay relative to control; assay type: functional; in short: as §1
# Staphylococcus aureus [22] = experiment: Bactericidal activity against methicillin-resistant Staphylococcus aureus ATCC BAA 1707 at 5 uM after 10 mins by time-kill kinetic assay relative to control; assay type: functional; in short: as §1
# Acinetobacter baumannii [23] = experiment: Antibacterial activity against multidrug-resistant Acinetobacter baumannii ATCC 1794 after 16 to 18 hrs by CLSI protocol based broth microdilution assay; assay type: functional
# Staphylococcus aureus [24] = experiment: Bactericidal activity against methicillin-resistant Staphylococcus aureus ATCC BAA 1707 assessed as as reduction in bacterial load by measuring reduction in colony forming units at 5 uM preincubated for 5 min followed by subculturing and further incubated for over night by time-kill kinetic assay; assay type: functional; in short: as §1
# Staphylococcus aureus [25] = experiment: Bactericidal activity against methicillin-resistant Staphylococcus aureus ATCC BAA 1707 assessed as as reduction in bacterial load by measuring reduction in colony forming units at 20 uM preincubated for 5 min followed by subculturing and further incubated for over night by time-kill kinetic assay; assay type: functional; in short: as §1
# Staphylococcus aureus [26] = experiment: Bactericidal activity against methicillin-resistant Staphylococcus aureus ATCC BAA 1707 assessed as as reduction in bacterial load by measuring reduction in colony forming units at 50 uM preincubated for 5 to 10 min followed by subculturing and further incubated for over night by time-kill kinetic assay; assay type: functional; in short: as §1
# Acinetobacter baumannii [27] = experiment: Bactericidal activity against multidrug-resistant Acinetobacter baumannii ATCC 1794 assessed as as reduction in bacterial load by measuring reduction in colony forming units at 50 uM preincubated for 5 min followed by subculturing and further incubated for over night by time-kill kinetic assay; assay type: functional; in short: as §1
# Cryptococcus neoformans [28] = experiment: Fungicidal activity against Cryptococcus neoformans ATCC 66031 assessed as as reduction in bacterial load by measuring reduction in colony forming units at 50 uM preincubated for 5 to 10 min followed by subculturing and further incubated for 1 or 2 days by time-kill kinetic assay; assay type: functional; in short: as §2
# Enterococcus faecium [29] = experiment: Bactericidal activity vancomycin-resistant Enterococcus faecium ATCC 700221 at 50 uM after 5 to 10 mins by time-kill kinetic assay relative to control; assay type: functional; in short: as §1
# Staphylococcus aureus [30] = experiment: Antibacterial activity against methicillin-resistant Staphylococcus aureus ATCC BAA 1707 assessed as as reduction in bacterial load by measuring reduction in colony forming units at 50 uM treated with 111 days old solution of test compound for 10 mins followed by subculturing and further incubated for over night by time-kill kinetic assay; assay type: functional, organism-based; in short: as §3
# Staphylococcus aureus [31] = experiment: Bactericidal activity against methicillin-resistant Staphylococcus aureus ATCC BAA 1707 at 20 uM after 10 mins by time-kill kinetic assay relative to control; assay type: functional; in short: as §1
# Staphylococcus aureus [32] = experiment: Bactericidal activity against methicillin-resistant Staphylococcus aureus ATCC BAA 1707 assessed as as reduction in bacterial load by measuring reduction in colony forming units at 20 uM preincubated for 10min followed by subculturing and further incubated for over night by time-kill kinetic assay; assay type: functional; in short: as §1
structure (smiles),measurement,setting,value
CCCCCCCCCCCCCCCCn1cc[n+](-c2ccccc2)c1C,Activity,Acinetobacter baumannii [1],99.9%
same,Activity,Staphylococcus aureus [2],4 log10CFU/ml
same,Activity,Cryptococcus neoformans [3],100%
same,MIC,[4],1.17 µM
same,Activity,Staphylococcus aureus [5],4 log10CFU/ml
same,Activity,Staphylococcus aureus [6],100%
same,MIC,Escherichia coli,6.25 µM
same,Activity,Staphylococcus aureus [7],>99%
same,MIC,Klebsiella pneumoniae,6.25 µM
same,Activity,[8],99.9999%
same,Activity,Staphylococcus aureus [9],>3 log10CFU/ml
same,Activity,Acinetobacter baumannii [10],>99.9999%
same,Activity,Staphylococcus aureus [11],>99%
same,Activity,Staphylococcus aureus [12],1 log10CFU/ml
same,Activity,Enterococcus faecium [13],6 log10CFU/ml
same,Activity,Staphylococcus aureus [14],99.99%
same,Activity,Staphylococcus aureus [15],99.9%
same,MIC,Staphylococcus aureus [16],1.56 µM
same,CC50 at 48 h,[17],< 1560 nM
same,Activity,Acinetobacter baumannii [18],>6 log10CFU/ml
same,Activity,HEK293,100%
same,Activity,[19],6 log10CFU/ml
same,MIC,Enterococcus faecium [20],3.13 µM
same,Activity,Staphylococcus aureus [21],99.99%
same,Activity,Staphylococcus aureus [22],90%
same,MIC,Acinetobacter baumannii [23],12.5 µM
same,Activity,Staphylococcus aureus [24],<1 log10CFU/ml
same,Activity,Staphylococcus aureus [25],3 log10CFU/ml
same,Activity,Staphylococcus aureus [26],>6 log10CFU/ml
same,Activity,Acinetobacter baumannii [27],3 log10CFU/ml
same,Activity,Cryptococcus neoformans [28],7 log10CFU/ml
same,Activity,Enterococcus faecium [29],99.9999%
same,Activity,Staphylococcus aureus [30],Active
same,Activity,Staphylococcus aureus [31],99.99%
same,Activity,Staphylococcus aureus [32],4 log10CFU/ml
CCCCCCCCCCCCCCCC[n+]1ccn(Cc2ccccc2)c1C.[I-],CC50 at 48 h,[17],2410 nM
same,Activity,HEK293,100%
CCCCCCCCCCCCCCCC[N+](C)(C)Cc1ccccc1.[Cl-] [CETALKONIUM CHLORIDE],Activity,Staphylococcus aureus [2],4 log10CFU/ml
same,Activity,Staphylococcus aureus [5],4 log10CFU/ml
same,Activity,Staphylococcus aureus [6],100%
same,Activity,Staphylococcus aureus [7],>99%
same,Activity,Staphylococcus aureus [9],>3 log10CFU/ml
same,Activity,Staphylococcus aureus [11],>99%
same,Activity,Staphylococcus aureus [14],99.99%
same,CC50 at 48 h,[17],6840 nM
same,Activity,HEK293,100%
same,Activity,Staphylococcus aureus [21],99.99%
same,Activity,Staphylococcus aureus [26],>6 log10CFU/ml
same,Activity,Staphylococcus aureus [30],Active
